Source: PubChem BioAssay
Shown are actives, neighbours in structure and some others; about 0.94% of the full set was active somewhere.
PKA-R2B act: activates the human PKA-R2B holoenzyme complex | AID 504700 | PKA-R2B holoenzyme dissociation, Cy5-IP20 fluorescence polarization; R2B truncated from residue 108, S112A mutant; 0% DMSO only, 100% 113 µM cGMP | activation, % at 11.4 µM | P22694+P31323 | 0.079% of 340,000 active;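 active = activation above a cutoff set at the mean over all compounds plus 3 SD, cut at about 18% in these data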;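 also: higher means more holoenzyme dissociation and a rise in polarization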
Target sequence (P31323 whole entry, looked up, other chains not shown, the tested form may be a part): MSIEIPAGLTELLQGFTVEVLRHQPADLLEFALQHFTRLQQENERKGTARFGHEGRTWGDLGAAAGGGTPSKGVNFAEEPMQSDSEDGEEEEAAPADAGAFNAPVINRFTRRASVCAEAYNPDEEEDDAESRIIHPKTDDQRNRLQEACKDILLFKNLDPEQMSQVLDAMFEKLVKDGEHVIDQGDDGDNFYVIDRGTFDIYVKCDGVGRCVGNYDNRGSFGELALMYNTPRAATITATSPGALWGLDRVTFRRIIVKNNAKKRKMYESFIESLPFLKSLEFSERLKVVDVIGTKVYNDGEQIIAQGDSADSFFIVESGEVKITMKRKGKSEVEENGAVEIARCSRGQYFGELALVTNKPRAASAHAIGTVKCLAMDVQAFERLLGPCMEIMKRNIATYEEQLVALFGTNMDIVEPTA
aDG glyco up: increases alpha dystroglycan glycosylation; 0.22% of 360,000 active; Pro5-aDG cells, alpha-DG glycosylation AlphaScreen (IIH6); 0% Pro5, 100% B10-LARGE cell signal; activation, % at 10 µM;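 active = activation of at least 8% versus controls, or a plate z-score of at least 8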;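 also: Pro5 are CHO cells carrying HIG-tagged alpha-DG that lacks glycosylation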
UCH37 DUB inh: human UCH37 deubiquitinating enzyme inhibition. 0.33% of 330,000 active. Q9Y5K5. inhibition, % (test concentration not listed). purified proteasome/UCH37, Ub-AMC cleavage fluorescence;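 active = mean inhibition over replicate wells above about 20%, limit read from the data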;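 also: 0% = compound-free wells with enzyme and 100% = wells lacking proteasome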
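Signal – fluorescence, ex 355 nm, em 460 nm · System – Proteasome-bound UCH37 · Input – 0.15 nM proteasome as dispensed · Timing – 30 min preincubation with enzyme, 25 min cleavage at room temperature · Read-out basis – percent inhibition of cleavage signal versus uninhibited and no-proteasome wells · Medium – Tris-HCl pH 7.4 with ATP-MgCl2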
CTSL1 counter: blocks F. hepatica cathepsin L1 in PFM18AAP counter-screen. recombinant F. hepatica cathepsin L1, Z-Leu-Arg-MCA fluorescence. inhibition, % at 5.96 µM. 0.49% of 300,000 active. AID 1906;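 active = inhibition above the mean of all tested compounds plus 3 SD, set per screening campaign, cut at about 17% in these data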;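 also: 0% = plate median of test compound wells and 100% = 1 µM Z-Phe-Ala-diazomethylketone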
PKA-R1A activ: PKA-R1A complex activation; activation, % at 11.4 µM; 0.083% of 340,000 active; PKA-R1A dissociation, Cy5-IP20 fluorescence polarization; scaled: DMSO 0%, 113 µM cGMP 100%;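 active = percent activation above the mean of all tested compounds plus 3 SD, cut at about 19% in these data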;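 also: higher means more PKAc released from R1A so a rise in polarization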
aDG conf: alpha-DG glycosylation activation, confirmation | shares compounds with aDG glyco up | Pro5-aDG cells, IIH6 AlphaLISA; scaled to LARGE-overexpressing B10 cells as 100% | activation, % at 10 µM (by protocol) | 17% of 600 active;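 active = activation of at least 7% in one or more replicates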;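 also: cells exposed to compound for two days before detection; 0% = DMSO-treated Pro5 cells and 100% = DMSO-treated B10-LARGE cells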
The depositor's hits bear a star; / = not tested or not shown.

SMILES	PKA-R2B act	aDG glyco up	UCH37 DUB inh	CTSL1 counter	PKA-R1A activ	aDG conf
CCCCc1c(-c2ccccc2OC)ncn1Cc1cccc(-c2ccccc2)c1	/	10.6*	/	/	/	0.9
CCOC(=O)C1CCN(Cc2cc(C(C)C)c(O)c(C(C)C)c2)CC1	-7.7	6.4*	2.1	0.3	-13.3	1.1
Cc1cc2c(cc1C)C(=O)C(Br)=C(N)C2=O	-5.2	6.1*	4.3	/	-0.6	-0.7
COc1cc([N+](=O)[O-])cc(C=NNC(=O)c2cccnc2)c1O	/	/	17.1	/	/	/
Nc1nc(-c2cccnc2)nn1S(=O)(=O)c1ccccc1	-8.5	7.2*	2.4	-0.8	-9.9	0.1
CCn1ccnc1CNCc1ccc(OCC(O)CN(C)Cc2ccccc2)cc1 (centres undefined)	-6.0	0.1	3.7	-1.5	-3.3	/
Cc1ccc(NC(=O)c2ccc([N+](=O)[O-])s2)cc1S(=O)(=O)N1CCOCC1	13.4	9.0*	0.7	/	-3.9	6.1*
Brc1ccc(N/N=C(/N=Nc2nn[nH]n2)c2ccccc2)cc1	3.7	0.6	/	7.5	-4.0	/
CC(C)(C)NC(=O)C(=O)NN=Cc1ccc(Br)cc1	/	/	-4.3	/	/	/
CCCOc1ccc(C=NO)cc1	/	/	1.9	/	/	/
O=C(N/N=C/c1ccc([N+](=O)[O-])o1)c1ccccc1-n1cccc1	0.1	3.3*	/	6.5	-2.8	2.5
O=C(COc1ccc2ccc(=O)oc2c1)N1CCN(C(=O)C2COc3ccccc3O2)CC1 (centres undefined)	-4.4	7.8*	-22.7	-0.6	0.0	0.1
C=CCNC(=S)NNC(=O)C(CC(C)C)CC(C)O (centres undefined)	-0.3	1.6	1.1	-4.4	-8.0	/
C=CCNC(=S)N/N=C/c1ccc(C(C)(C)C)cc1	2.6	8.6*	/	/	-9.5	1.8
CC(C)=CCC/C(C)=C/C=NNC(=O)c1cccc([N+](=O)[O-])c1	/	/	2.6	/	/	/
O=C(/C=C/c1ccc(Cl)c(Cl)c1)Nc1cccnc1	-6.9	3.1*	-1.6	0.7	-12.5	-0.6
CN1CCN(c2ncnc3c2ncn3[C@H]2CN(Cc3ccc(-c4ccccc4)cc3)C[C@@H](CO)O2)CC1	/	9.6*	/	/	/	9.8*
COc1ccc(C=Nc2oc(-c3ccccc3)cc2C#N)cc1OC	/	/	-5.8	/	/	/
CCc1ccc(C(C)=NNC(=O)c2ccc(-n3cnnn3)cc2)cc1	/	/	5.6	/	/	/
CCOc1ccc(OCCSc2nc3ccccc3[nH]2)cc1	-0.2	0.8	1.8	1.1	7.4	/
COc1ccc(C=NNC(=O)c2cc(-c3ccccc3OC(C)C)nc3ccccc23)cc1CN1CCOCC1	/	/	1.4	/	/	/
Cc1ccc(S(=O)(=O)NC(=O)NCc2ccccn2)cc1	5.5	51.4*	0.9	0.4	-9.8	-0.6
Cc1ccc(-n2c(SCC(N)=O)nnc2-c2ccco2)cc1	7.5	4.3*	0.1	-2.0	8.5	1.5
O=C(COC(=O)c1ccc([N+](=O)[O-])o1)c1ccccc1	5.2	0.0	1.9	-4.9	1.6	/
O=C(Nc1nnc(S(=O)(=O)N2CCOCC2)s1)c1ccc(F)cc1	3.0	8.7*	5.6	1.8	1.0	-0.6
SMILES	PKA-R2B act	aDG glyco up	UCH37 DUB inh	CTSL1 counter	PKA-R1A activ	aDG conf
CC(=NNC(=O)c1nn(C)c(C)c1Br)c1ccc(NC(=O)C2CCCC2)cc1	/	/	-24.7	/	/	/
O=C(CSc1ncn[nH]1)NN=Cc1ccc(F)cc1	/	/	4.5	/	/	/
COc1ccc(S(=O)(=O)Nc2ccccc2C(=O)NC(C)(C)C)cc1OC	0.9	-0.2	-3.6	-1.2	2.1	/
Cc1ccc(S(=O)(=O)N(C)C)cc1NC(=O)C1CCCCN1S(=O)(=O)c1ccccc1 (centres undefined)	0.7	2.9*	-0.3	/	-10.9	-0.7
CCCCc1c(-c2ccc(OC)c(OC)c2)ncn1CCc1ccccc1OC	/	14.1*	/	/	/	0.0
COc1ccc2cc(C(N)=O)/c(=N\NC(=O)c3ccccc3)oc2c1	0.2	-0.1	/	2.8	-3.2	/
O=C(Nc1cccnc1)c1cccc(S(=O)(=O)N2CCc3ccccc32)c1	-7.8	0.2	2.1	1.2	-12.5	/
CC(C)(C)C=NNC(=O)CNC(=O)c1ccc2c(c1)OCCO2	/	/	-1.0	/	/	/
CCCN(CCC)C(=O)C1CCCN(S(=O)(=O)c2ccc3c(c2)oc(=O)n3C)C1 (centres undefined)	12.0	8.0*	-1.2	1.2	-4.9	-0.2
Cc1ccccc1OCC(=O)N/N=C/c1ccc([N+](=O)[O-])o1	4.1	7.9*	/	2.7	3.3	3.3
O=C1C2CC=C(Cl)CC2C(=O)N1CCc1c[nH]c2ccccc12 (centres undefined)	10.5	-0.1	1.8	5.4	1.5	/
CCc1nc2ccc(C(=O)NC3CCN(Cc4ccccc4)CC3)cn2c1N(C)Cc1cc2ccccc2s1	/	6.4*	/	/	/	10.9*
CCCCc1c(-c2cccc(OC)c2)ncn1CCc1ccccc1OC	/	0.5	/	/	/	/
Cc1ccc(NC(=O)c2sc(Cl)nc2C)c(C)c1	-7.8	0.7	1.5	-0.9	5.3	/
C(=NNc1nnnn1-c1ccccc1)c1ccncc1	/	/	6.5	/	/	/
CC1(C)CC(=O)C=C(c2ccccc2-c2ccc(S(C)(=O)=O)cc2)C1=O	7.0	5.6*	/	/	-5.3	-1.2
CCOc1ccc(-c2c(C(=O)NN=Cc3ccoc3)nnn2-c2nonc2N)cc1	/	/	2.1	/	/	/
CCCCN1CCc2c1nc1ccc(Br)cc1c2N	-15.6	3.6*	9.7	-0.8	-12.1	7.8*
S=c1[nH]nc(-c2ccco2)n1N=Cc1cccc(Cl)c1Cl	/	/	3.5	/	/	/
Cc1nc(NCCc2ccc(S(N)(=O)=O)cc2)c2c(C)c(C)sc2n1	-5.5	8.2*	0.9	3.4	16.5	1.6
CC1=C(C(=O)OCc2ccccc2)C(c2ccsc2)C(C#N)=C(N)O1 (centres undefined)	-8.7	-0.1	1.8	-9.4	-0.5	/
Cc1ccc(C2(c3noc(CN4CCC(c5ccncc5)CC4)n3)CCCC2)cc1	-3.0	6.0*	3.4	4.9	-12.2	-0.3
O=C(CNc1cccc([N+](=O)[O-])c1)N/N=C/c1ccc([N+](=O)[O-])o1	-0.2	18.9*	/	3.2	-1.1	4.7*
Cc1nn(C)cc1C1C2=C(CC(C)(C)CC2=O)N(c2ccccc2)C2=C1C(=O)CC(C)(C)C2	-2.8	4.2*	-53.0	8.3	-12.8	-0.8
O=C(CNC(=O)c1ccccc1F)NCc1ccncc1	9.3	5.9*	-0.9	/	9.0	0.8
CCN1CCN(c2ccc(S(=O)(=O)N3CCCCC3)cc2NC(=O)/C=C/c2ccc(OC(F)F)cc2)CC1	-3.1	0.7	1.9	0.6	-10.5	/
O=C(NN=Cc1cc2c(cc1Cl)OCO2)c1ccccn1	/	/	-7.5	/	/	/
COc1ccc(C=NNC(=O)CN(C)C(=O)OCc2ccccc2)cc1OC	/	/	1.7	/	/	/
